The record followed here is ChEMBL document CHEMBL1641604, “Application of p21 and klf2 reporter gene assays to identify selective histone deacetylase inhibitors for cancer therapy” (Bioorg Med Chem Lett, 2011).

Holding throughout (type): functional
In assay [1] the test system is HeLa. In words: Induction of p21 promoter gene in human HeLa cells assessed as percent induction activity at 10 uM relative to SNDX-275.
Assay [2] deals with HeLa. In words: Selectivity ratio for induction of p21 promoter gene in human HeLa cells to induction of klf2 promoter gene in human A204 cells at 3 uM.
In assay [3] the test system is A204. In words: Induction of klf2 promoter gene in human A204 cells assessed as percent induction activity at 10 uM relative to SNDX-275.
For assay [4], the system named is HeLa. In words: Induction of p21 promoter gene in human HeLa cells assessed as percent induction activity at 3 uM relative to SNDX-275.
The subject of assay [5] is HeLa. Description: Selectivity ratio for induction of p21 promoter gene in human HeLa cells to induction of klf2 promoter gene in human A204 cells at 10 uM.
The test system of assay [6] is A204. In words: Induction of klf2 promoter gene in human A204 cells assessed as percent induction activity at 3 uM relative to SNDX-275.
The test system of assay [7] is HeLa. Description: Antiproliferative activity against human HeLa cells assessed as growth at 3 uM after 24 hrs. The following applies: read-out: Activity. The essentials:
(§1)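 HeLa and A204 cells exposed to test agents at 3 or 10 µM for 24 h. Growth is expressed as percent of vehicle-treated control cells.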

Assay [8] concerns HeLa. Description: Antiproliferative activity against human HeLa cells assessed as growth at 10 uM after 24 hrs. Conditions: read-out: Activity. The essentials:
as §1

The subject of assay [9] is A204. Description: Antiproliferative activity against human A204 cells assessed as growth at 3 uM after 24 hrs. The following applies: A204, 24 h, read-out: Activity. In a few lines: as §1
Assay [10] has as its system A204. In words: Antiproliferative activity against human A204 cells assessed as growth at 10 uM after 24 hrs. Conditions: A204, 24 h, read-out: Activity. In a few lines:
as §1

Turning to `Nc1ccccc1NC(=O)/C=C/c1ccc(C(NCCN2CCCCC2)C(=O)Nc2ccc(C(F)(F)F)cc2)cc1` (stereo unspecified), the Activity turned out to be 77% in the assay with HeLa [1]; 2.4 with HeLa [2]; 85% in the assay on A204 [3]; 163% in the assay on HeLa [4]; 0.9 in the assay with HeLa [5]; 69% with A204 [6].

On to `Nc1ccccc1NC(=O)/C=C/c1ccc(C(NCc2ccco2)C(=O)Nc2ccc(C(F)(F)F)cc2)cc1` (stereo unspecified), for which the Activity was 36% in the assay with HeLa [1]; 0.6 in the assay with HeLa [2]; 21% in the assay on A204 [3]; 19% in the assay on HeLa [4]; 1.7 in the assay with HeLa [5]; 30% with A204 [6].

Regarding `Nc1ccccc1NC(=O)/C=C/c1ccc(C(C(=O)Nc2ccc(C3CC3)cc2)N2CCCC2)cc1` (stereo unspecified), the Activity with HeLa [1] amounted to 148%; in the assay with HeLa [2] it was 1.7; with A204 [3] it was 98%; with HeLa [4], 100%; with HeLa [5], 1.5; with A204 [6] it was 58%.

As for `CC(CNC(C(=O)Nc1ccc(OC(F)(F)F)cc1)c1ccc(/C=C/C(=O)Nc2ccccc2N)cc1)N1CCOCC1` (stereo unspecified), the Activity was 104% in the assay on HeLa [1]; 2.2 in the assay on HeLa [2]; 44% in the assay with A204 [3]; 160% in the assay on HeLa [4]; 2.4 in the assay on HeLa [5]; 72% with A204 [6]. For the same molecule, the growth at 3 µM in the assay on HeLa [7] turned out to be 107%; in the assay on A204 [9], 97%. Also, the growth at 10 µM is 83% in the assay with HeLa [8] and 93% in the assay with A204 [10].

Take `Nc1ccccc1NC(=O)/C=C/c1ccc(C(NCCN2CCCCC2)C(=O)Nc2ccc(-c3ccc(C(F)(F)F)c(F)c3)cc2)cc1` (stereo unspecified): the Activity in the assay with HeLa [1] worked out at 92%; with HeLa [2], 2.4; with A204 [3] it was 54%; in the assay with HeLa [4], 77%; in the assay on HeLa [5], 1.7; with A204 [6] it was 32%.

Turning to `Nc1ccccc1NC(=O)/C=C/c1ccc(C(N)C(=O)Nc2ccc(C(F)(F)F)cc2)cc1` (stereo unspecified), the Activity was 73% with HeLa [1]; 1 with HeLa [2]; 40% in the assay with A204 [3]; 31% with HeLa [4]; 1.8 in the assay on HeLa [5]; 32% in the assay with A204 [6].

In the case of `Nc1ccccc1NC(=O)/C=C/c1ccc(C(NCCC2(O)CCOCC2)C(=O)Nc2ccc(C(F)(F)F)cc2)cc1` (stereo unspecified), the Activity with HeLa [1] was found to be 96%; with HeLa [2], 0.9; with A204 [3], 68%; in the assay with HeLa [4], 55%; with HeLa [5] it was 1.4; with A204 [6] it was 64%.

Turning to `CC(CNC(C(=O)Nc1ccc(-c2ccc(C3CC3)cc2)cc1)c1ccc(/C=C/C(=O)Nc2ccccc2N)cc1)N1CCOCC1` (stereo unspecified), the Activity with HeLa [1] was found to be 196%; with HeLa [2], 2.2; in the assay on A204 [3], 98%; in the assay on HeLa [4], 161%; in the assay with HeLa [5] it was 2; with A204 [6], 75%.

Take `CN(C)CCNC(C(=O)Nc1ccc(C(F)(F)F)cc1)c1ccc(/C=C/C(=O)Nc2ccccc2N)cc1` (stereo unspecified): the Activity is 134% in the assay with HeLa [1]; 2 with HeLa [2]; 93% with A204 [3]; 138% in the assay with HeLa [4]; 1.4 in the assay with HeLa [5]; 69% with A204 [6].

Take `N#Cc1ccc(-c2ccc(NC(=O)C(NCCN3CCCCC3)c3ccc(/C=C/C(=O)Nc4ccccc4N)cc3)cc2)cc1` (stereo unspecified): the Activity in the assay with HeLa [1] came out at 157%; with HeLa [2] it was 1.8; in the assay with A204 [3], 92%; in the assay on HeLa [4], 128%; in the assay with HeLa [5], 1.7; in the assay on A204 [6], 72%.

Turning to `CN(C)C(C(=O)Nc1ccc(C(F)(F)F)cc1)c1ccc(/C=C/C(=O)Nc2ccccc2N)cc1` (stereo unspecified), the Activity in the assay on HeLa [1] is 43%; in the assay on HeLa [2], 0.5; with A204 [3] it was 33%; with HeLa [4] it was 24%; with HeLa [5] it was 1.3; with A204 [6] it was 45%.

Regarding `CN(CCN1CCOCC1)C(C(=O)Nc1ccc(C(F)(F)F)cc1)c1ccc(/C=C/C(=O)Nc2ccccc2N)cc1` (stereo unspecified), the Activity in the assay on HeLa [1] was 121%; in the assay on HeLa [2], 1; in the assay with A204 [3], 82%; with HeLa [4], 72%; with HeLa [5], 1.5; in the assay with A204 [6], 70%.

Consider `Nc1ccccc1NC(=O)/C=C/c1ccc(C(C(=O)Nc2ccc(C(F)(F)F)cc2)N2CCCC2)cc1` (stereo unspecified), for which the Activity in the assay with HeLa [1] stood at 89%; with HeLa [2], 1.4; with A204 [3] it was 69%; in the assay with HeLa [4] it was 85%; in the assay with HeLa [5], 1.3; in the assay on A204 [6] it was 62%.

Regarding `CN(CCN1CCOCC1)C(C(=O)Nc1ccc(OC(F)(F)F)cc1)c1ccc(/C=C/C(=O)Nc2ccccc2N)cc1` (stereo unspecified), the Activity in the assay on HeLa [1] came to 109%; in the assay with HeLa [2], 1.6; with A204 [3] it was 71%; in the assay with HeLa [4], 61%; with HeLa [5] it was 1.5; in the assay on A204 [6] it was 39%.

In the case of `CC(C)c1ccc(-c2ccc(NC(=O)C(NCCN3CCCCC3)c3ccc(/C=C/C(=O)Nc4ccccc4N)cc3)cc2)cc1` (stereo unspecified), the Activity in the assay with HeLa [1] was found to be 130%; in the assay on HeLa [2], 1.8; in the assay with A204 [3], 63%; with HeLa [4], 77%; in the assay with HeLa [5], 2.1; in the assay with A204 [6], 42%.

Take `COCCNC(C(=O)Nc1ccc(C(F)(F)F)cc1)c1ccc(/C=C/C(=O)Nc2ccccc2N)cc1` (stereo unspecified): the Activity with HeLa [1] amounted to 64%; with HeLa [2], 0.8; with A204 [3], 56%; in the assay on HeLa [4], 36%; with HeLa [5] it was 1.1; with A204 [6] it was 45%.

On to `Nc1ccccc1NC(=O)/C=C/c1ccc(C(NCCN2CCSCC2)C(=O)Nc2ccc(C(F)(F)F)cc2)cc1` (stereo unspecified), for which the Activity is 95% with HeLa [1]; 0.9 in the assay on HeLa [2]; 63% in the assay with A204 [3]; 71% in the assay on HeLa [4]; 1.5 with HeLa [5]; 77% in the assay on A204 [6].

Take `Nc1ccccc1NC(=O)/C=C/c1ccc(C(NCCCN2CCOCC2)C(=O)Nc2ccc(OC(F)(F)F)cc2)cc1` (stereo unspecified): the Activity with HeLa [1] was found to be 144%; in the assay with HeLa [2], 2.2; with A204 [3] it was 58%; with HeLa [4], 83%; in the assay with HeLa [5] it was 2.5; in the assay on A204 [6], 38%.

For `Nc1ccccc1NC(=O)/C=C/c1ccc(C(NCCN2CCCCC2)C(=O)Nc2ccc(OC(F)(F)F)cc2)cc1` (stereo unspecified), the Activity in the assay with HeLa [1] was found to be 136%; with HeLa [2], 2.9; in the assay with A204 [3], 40%; in the assay with HeLa [4], 112%; with HeLa [5], 3.4; in the assay on A204 [6], 39%. Further, the figures for the growth at 3 µM in the assay on HeLa [7] and with A204 [9] were 105% and 95%, respectively. Further, the values for the growth at 10 µM in the assay on HeLa [8] and in the assay on A204 [10] were 61% and 88%, respectively.

Take `Nc1ccccc1NC(=O)/C=C/c1ccc(C(NCCN2C[C@@H]3C[C@H]2CO3)C(=O)Nc2ccc(OC(F)(F)F)cc2)cc1` (stereo partly specified): the Activity came to 152% with HeLa [1]; 2.6 in the assay with HeLa [2]; 63% with A204 [3]; 98% in the assay on HeLa [4]; 2.4 with HeLa [5]; 39% in the assay with A204 [6]. The growth at 3 µM came out at 103% with HeLa [7] and 97% with A204 [9]. Moreover, the growth at 10 µM with HeLa [8] worked out at 82%; in the assay on A204 [10], 90%.

As to `Nc1ccccc1NC(=O)/C=C/c1ccc(C(NCCCN2CCOCC2)C(=O)Nc2ccc(C3CC3)cc2)cc1` (stereo unspecified), the Activity with HeLa [1] is 178%; in the assay on HeLa [2] it was 1.7; in the assay with A204 [3] it was 95%; in the assay with HeLa [4], 117%; with HeLa [5] it was 1.9; with A204 [6] it was 70%.

As to `Nc1ccccc1NC(=O)/C=C/c1ccc(C(NCCN2CCCCC2)C(=O)Nc2ccc(-c3ccc(C(F)(F)F)cc3F)cc2)cc1` (stereo unspecified), the Activity in the assay on HeLa [1] came to 153%; in the assay with HeLa [2], 1.7; in the assay on A204 [3], 84%; in the assay on HeLa [4] it was 110%; with HeLa [5], 1.8; in the assay on A204 [6], 65%.

As for `Nc1ccccc1NC(=O)/C=C/c1ccc(C(NCCCN2CCOCC2)C(=O)Nc2ccc(C(F)(F)F)cc2)cc1` (stereo unspecified), the Activity is 130% in the assay with HeLa [1]; 1.9 with HeLa [2]; 79% in the assay with A204 [3]; 139% in the assay with HeLa [4]; 1.7 with HeLa [5]; 73% in the assay with A204 [6].

Take `CN(C)CCNC(C(=O)Nc1ccc(OC(F)(F)F)cc1)c1ccc(/C=C/C(=O)Nc2ccccc2N)cc1` (stereo unspecified): the Activity came to 182% with HeLa [1]; 1.8 in the assay on HeLa [2]; 74% in the assay on A204 [3]; 152% in the assay on HeLa [4]; 2.5 with HeLa [5]; 85% in the assay with A204 [6].
